Results as given in PMC9710334 (BMJ Open Gastroenterology, 2022).
Several values for one entry are separate records, joined by “and”; a condition that tells them apart may be missing. Equal entries are not always repeated.

What was measured:
[1] = system: liver fibrosis models; details: cited from earlier work
[2] = Plasma pharmacokinetics of OP-724 and C-82 after OP-724 infusion; format: in vivo, human; details: for OP-724 AUC0-24h / OP-724 Cmax / OP-724 Tmax / OP-724 T1/2: plasma
Procedure, shortened: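 A single iv dose of 280 or 380 mg/m2 was infused over 4 hours. Blood was drawn predose, at 30 min and 1, 2 and 4 hours after dosing, then 1, 5 and 20 hours after the infusion ended. Plasma parent and metabolite C-82 were quantified. […] Values are mean±SD.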

[3] = system: P300/β-catenin signalling; details: ref 20 23; cited from earlier work
[4] = system: patients with advanced primary biliary cholangitis; experiment: Phase 1 trial: adverse events graded by CTCAE v4.0, safety and tolerability; format: in vivo, human; details: 280 mg/m^2/4 hours (n=6)
Procedure, shortened: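 Seven advanced PBC patients (stage III or higher) received OP-724 iv at 280 (n=6) or 380 (n=1) mg/m2 over 4 hours, twice weekly for 12 cycles, after a single dose given 7 days before cycle 1. AEs and laboratory results were recorded throughout and graded by CTCAE v4.0. The primary endpoint was SAEs where drug causality could not be excluded.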

[5] = OP-724 280 mg/m^2/4 hours, Max, N=6
[6] = OP-724 280 mg/m^2/4 hours, Median, N=6
[7] = OP-724 280 mg/m^2/4 hours, Min, N=6
[8] = single OP-724 iv infusion 280 mg/m^2/4 hours, Mean, N=6
[9] = single OP-724 iv infusion 380 mg/m^2/4 hours, Mean, N=1

## C[C@H]1[C@H]2N(C(=O)CN(C)N2C(=O)NCc2ccccc2)[C@@H](Cc2ccc(OP(=O)(O)O)cc2)C(=O)N1Cc1cccc2cccnc12 [OP-724]
[1]
  antifibrotic effect: exerts antifibrotic effects
[2]; [5]
  OP-724 AUC0-24h: 9210 ng･h/mL
  OP-724 Cmax: 2.46 µg/mL
  OP-724 Tmax: 4 h
[2]; [6]
  OP-724 AUC0-24h: 6340 ng･h/mL
  OP-724 Cmax: 2 µg/mL
  OP-724 Tmax: 2 h
[2]; [7]
  OP-724 AUC0-24h: 3880 ng･h/mL
  OP-724 Cmax: 1.08 µg/mL
  OP-724 Tmax: 0.5 h
[2]; single OP-724 iv infusion 280 mg/m^2/4 hours, Mean, N=4
  OP-724 T1/2: 0.438 h
[2]; [8]
  OP-724 AUC0-24h: 6420±1910 ng･h/mL and 6420 ng･h/mL
  OP-724 Cmax: 1.85 µg/mL
  OP-724 Tmax: 1.9 h
[2]; [9]
  OP-724 AUC0-24h: 10.2 µg·h/mL
  OP-724 Cmax: 3.98 µg/mL
  OP-724 T1/2: 0.497 h
  OP-724 Tmax: 1 h
[2]; single dose, all patients
  time after initiating administration at which plasma OP-724 reached Cmax: 0.5 to 4 h
[3]
  inhibition of P300/β-catenin signalling: does not inhibit
[4]
  Abdominal discomfort, Grade 1, patients n (%): 2 (33%)
  Abdominal discomfort, Grade 2, patients n (%): 0
  Abdominal discomfort, Grades 3–5, patients n (%): 0
  Back pain, Grade 1, patients n (%): 0
  Back pain, Grade 2, patients n (%): 1 (17%)
  Back pain, Grades 3–5, patients n (%): 0
  Constipation, Grade 1, patients n (%): 1 (17%)
  Constipation, Grade 2, patients n (%): 0
  Constipation, Grades 3–5, patients n (%): 0
  Dermatitis contact, Grade 1, patients n (%): 1 (17%)
  Dermatitis contact, Grade 2, patients n (%): 0
  Dermatitis contact, Grades 3–5, patients n (%): 0
  Diarrhoea, Grade 1, patients n (%): 1 (17%)
  Diarrhoea, Grade 2, patients n (%): 0
  Diarrhoea, Grades 3–5, patients n (%): 0
  Dry skin, Grade 1, patients n (%): 0
  Dry skin, Grade 2, patients n (%): 1 (17%)
  Dry skin, Grades 3–5, patients n (%): 0
  Fever, Grade 1, patients n (%): 1 (17%)
  Fever, Grade 2, patients n (%): 0
  Fever, Grades 3–5, patients n (%): 0
  Haemorrhage, Grade 1, patients n (%): 0
  Haemorrhage, Grade 2, patients n (%): 1 (17%)
  Haemorrhage, Grades 3–5, patients n (%): 0
  Hepatic function abnormal, Grade 1, patients n (%): 1 (17%)
  Hepatic function abnormal, Grade 2, patients n (%): 1 (17%)
  Hepatic function abnormal, Grades 3–5, patients n (%): 0
  Infusion site extravasation, Grade 1, patients n (%): 0
  Infusion site extravasation, Grade 2, patients n (%): 1 (17%)
  Infusion site extravasation, Grades 3–5, patients n (%): 0
  Nasopharyngitis, Grade 1, patients n (%): 0
  Nasopharyngitis, Grade 2, patients n (%): 0
  Nasopharyngitis, Grades 3–5, patients n (%): 0
  Nausea, Grade 1, patients n (%): 1 (17%)
  Nausea, Grade 2, patients n (%): 0
  Nausea, Grades 3–5, patients n (%): 0
  Open angle glaucoma, Grade 1, patients n (%): 0
  Open angle glaucoma, Grade 2, patients n (%): 1 (17%)
  Open angle glaucoma, Grades 3–5, patients n (%): 0
  Renal impairment, Grade 1, patients n (%): 1 (17%)
  Renal impairment, Grade 2, patients n (%): 0
  Renal impairment, Grades 3–5, patients n (%): 0
  Tooth fracture, Grade 1, patients n (%): 1 (17%)
